Records with an inconclusive call do not appear.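 Rule for the calls, unless noted: active = inhibition over a set limit, the all-compound mean plus 3 SD, in both replicate runs; inconclusive = over that limit in just one replicate run; inactive = at or under that limit in both runs.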
Assays:
[1] = OD615 S. cerevisiae growth inhibition, permissive medium, pilot counter-assay, permissive growth control for S. cerevisiae lifespan shortening project (AID 705;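 active = growth inhibition above 25% in both replicates, a cutoff set 3 SD above the mean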); details: OD615, 24 h, at 10 µM, hits give high values
How it was run: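 Test system: Saccharomyces cerevisiae strain carrying genetically modified DeaD replicative-lifespan system; buffer or medium: SC raffinose/galactose permissive medium; dosing: one dose 10 µM, DMSO 0.25% final; times: 24 h exposure, 30 °C; measured by: OD at 615 nm; read-out basis: growth inhibition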

[2] = Restrictive medium S. cerevisiae growth inhibition, OD615, pilot screen of yeast lifespan reduction project, restrictive growth control (AID 706;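 active = growth inhibition above a set limit, 3 SD over mean compound inhibition, in both replicates, cut at about 43% in these data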;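 note: modified DeaD lifespan yeast strain shifted to restrictive glucose medium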); details: OD615, 48 h, at 10 µM, hits give high values
How it was run: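 material = engineered S. cerevisiae DeaD strain | buffer or medium = glucose-based CSMM-D restrictive medium | dosing = one concentration, 10 µM final, 0.25% DMSO | schedule = 4 h pre-growth plus 48 h compound exposure, 30 °C | detection = OD615 absorbance reading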

[3] = viability gain of MRP-1-high H69AR cells under doxorubicin, pilot screen, MRP-1 activator project, CellTiter-Glo, duplicate (AID 807;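 active = viability increase at or above a cutoff of the median across tested compounds plus 3 SD, cut at about 8.5% in these data, passing the limit was not always enough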;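 note: compound pretreatment 18-22 h then 72 h combined with doxorubicin; 0% = doxorubicin alone and 100% = vehicle without doxorubicin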); details: H69AR viability with doxorubicin, CellTiter-Glo luminescence; at 10 µM; hits give high values
[4] = growth suppression of beta-catenin knockout HCT116, pilot screen, human colon tumor cells (AID 823;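 active = cell viability at or below a set limit in both duplicate runs, the limit being the all-compound median minus 4 SD, cut at about 23% in these data, passing the limit was not always enough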;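 note: 0% = wells killed by 20 µM Hyamine and 100% = untreated DMSO cell wells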); details: CellTiter-Glo, 60 h, at 10 µM, hits give low values
[5] = growth suppression of PTEN-deleted HCT116, pilot screen, cell-based, HCT116 clonal line, CellTiter-Glo (AID 824;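 active = viability at or below 27.92% in each of two runs, the all-compound median minus 4 SD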;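 note: 0% = 20 µM Hyamine control and 100% = vehicle cell control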); details: 60 h, at 10 µM, hits give low values
[6] = inhibitors of the yeast RAM network, pilot screen, dse1pr::URA3 reporter, 5-FOA selection (AID 869);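 note: 0% = DMSO wells with no growth and 100% = 10 µM 1-NA-PP1 with full growth; RAM network block rescues cells from 5-FOA so hits raise OD615 growth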; details: S. cerevisiae dse1pr::URA3 5-FOA growth, OD615, 2 d; at 10 µM; hits give high values; strain carries analog-sensitive mutant Cbk1 kinase
[7] = RAM signaling pathway blockade in yeast – S. cerevisiae, Pdr1DBD-CYC8 efflux-inhibited sensitized strain, primary screen (AID 1298;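 active = RAM network inhibition above 8.4% in each of two replicates, 3 SD over the compound average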;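 note: 0% = DMSO untreated cells without growth and 100% = 10 µM 1-NA-PP1 full growth; higher means more yeast growth rescued from 5-FOA killing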); details: S. cerevisiae cbk1-as DSE1-URA3 strain, 5-FOA growth OD615, 2 d; at 50 µM; hits give high values

NS(=O)(=O)c1ccc(CCNC(=O)NC2(C(F)(F)F)Oc3ccccc3O2)cc1
inactive: growth inhibition [1] -2.1% | growth inhibition [2] -6.81% | viability increase [3] -6.42% | viability [4] 63.4% | viability [5] 80.3% | inhibition [6] 0.12% | RAM network inhibition [7] 3.68%

COc1ccc(CCNC(=O)c2ccco2)cc1
inactive: growth inhibition [1] 13.4% | growth inhibition [2] 8.97% | viability increase [3] -2.79% | viability [4] 107% | viability [5] 91.8% | inhibition [6] 1.58% | RAM network inhibition [7] -1.03%

O=C(NCc1cccs1)C1CCCN(S(=O)(=O)c2cccc3cccnc23)C1 (configuration not stated)
inactive: growth inhibition [1] 8.41% | growth inhibition [2] 2.37% | viability increase [3] -1.59% | viability [4] 94.8% | viability [5] 90.4% | inhibition [6] 1.41% | RAM network inhibition [7] 2.64%

Cc1cc(C(=O)N2CCN(c3ccccn3)CC2)no1
inactive: growth inhibition [1] -1.03% | growth inhibition [2] 0.795% | viability increase [3] 0.33% | viability [4] 109% | viability [5] 102% | inhibition [6] 1.05% | RAM network inhibition [7] 2.86%

COc1ccc(S(=O)(=O)N2CCC(C(=O)Nc3cccc(Cl)c3)CC2)cc1OC
inactive: growth inhibition [1] -2.42% | growth inhibition [2] -2.81% | viability increase [3] -3.54% | viability [4] 75.9% | viability [5] 78% | inhibition [6] 0.63% | RAM network inhibition [7] 1.52%

NC(=O)CN1CCN(C(=O)NC2CCCCC2)CC1
inactive: growth inhibition [1] -18.1% | growth inhibition [2] -12.7% | viability increase [3] 0.06% | viability [4] 96% | viability [5] 97.9% | inhibition [6] 2.7% | RAM network inhibition [7] 2.11%

CCOc1ccc(C2N(c3ccc(OC)cc3)C(=O)C3CCCN32)cc1OC (configuration not stated)
inactive: growth inhibition [1] -1.7% | growth inhibition [2] -0.11% | viability increase [3] -2.39% | viability [4] 98.7% | viability [5] 101% | inhibition [6] 1.57% | RAM network inhibition [7] 3%

Cc1cc(Nc2ccc(Br)cc2F)n2nc(C)nc2n1
inactive: growth inhibition [1] -19.2% | growth inhibition [2] -14.2% | viability increase [3] -4.07% | viability [4] 88.3% | viability [5] 86% | inhibition [6] 0.87% | RAM network inhibition [7] -0.15%

COc1ccccc1N(CC(=O)Nc1c(C)cccc1C)S(C)(=O)=O
inactive: growth inhibition [1] -11.2% | growth inhibition [2] -8.78% | viability increase [3] -1.48% | viability [4] 101% | viability [5] 98.2% | inhibition [6] 0.715% | RAM network inhibition [7] 3.12%

Cc1cc(C)nc(SCCn2c(N3CCC(C)CC3)nc3c2c(=O)n(C)c(=O)n3C)n1
inactive: growth inhibition [1] -3.83% | growth inhibition [2] 0.625% | viability increase [3] 1.09% | viability [4] 99.9% | viability [5] 97.3% | inhibition [6] 1.71% | RAM network inhibition [7] 1.91%

CC1=C(C(=O)Nc2ccccc2C)C(c2ccccc2)NC(=O)N1 (configuration not stated)
inactive: growth inhibition [1] 0.05% | growth inhibition [2] -7.71% | viability increase [3] -1.25% | viability [4] 97.9% | viability [5] 97.9% | inhibition [6] 1.01% | RAM network inhibition [7] 2.69%

O=C(NC1CC1)c1ccc(CS(=O)(=O)c2c(Cl)cccc2Cl)o1
inactive: growth inhibition [1] 3.79% | growth inhibition [2] -6.65% | viability increase [3] -2.96% | viability [4] 105% | viability [5] 97.4% | inhibition [6] 0.475% | RAM network inhibition [7] 4.31%

O=C1Nc2ccccc2C(O)(C(=O)N2CCCCC2)N1c1ccccc1 (configuration not stated)
inactive: growth inhibition [1] -10.5% | growth inhibition [2] -20.2% | viability increase [3] -1.87% | viability [4] 98.9% | viability [5] 92.2% | inhibition [6] 2.2% | RAM network inhibition [7] 7.2%

Cc1cccc(NC(=O)c2ccccc2Br)n1
inactive: growth inhibition [1] 4.2% | growth inhibition [2] 24% | viability increase [3] -3.61% | viability [4] 103% | viability [5] 94% | inhibition [6] 0.97% | RAM network inhibition [7] 2.02%

COc1ccc(OC)c(NC(=O)Nc2nnc(N3CCC(C)CC3)s2)c1
inactive: growth inhibition [1] -10.7% | growth inhibition [2] -9.16% | viability increase [3] 0.87% | viability [4] 93.1% | viability [5] 92.7% | inhibition [6] 1.01% | RAM network inhibition [7] 2.27%

CC(C)CC(NC(=O)c1ccco1)C(=O)Nc1ccc2c(c1)OCCO2 (configuration not stated)
inactive: growth inhibition [1] 6.21% | growth inhibition [2] 1.03% | viability increase [3] -1.38% | viability [4] 104% | viability [5] 105% | inhibition [6] -0.32% | RAM network inhibition [7] 1.72%

COC(=O)c1ccc(NC(=O)c2cnc3scc(C)n3c2=O)cc1
inactive: growth inhibition [1] -9.29% | growth inhibition [2] -13.3% | viability increase [3] 1.67% | viability [4] 101% | viability [5] 95.8% | inhibition [6] 0.345% | RAM network inhibition [7] 2.36%

CC1CN(C(c2cccs2)c2sc3ncnn3c2O)CC(C)O1 (configuration not stated)
inactive: growth inhibition [1] -15% | growth inhibition [2] -4.9% | viability increase [3] 0.14% | viability [4] 101% | viability [5] 97.8% | inhibition [6] 2.26% | RAM network inhibition [7] 4.47%

CC(C)C12CN3CC(C(C)C)(CN(C1)C31C(=O)Nc3ccccc31)C2=O (configuration not stated)
inactive: growth inhibition [1] -16.5% | growth inhibition [2] -17.8% | viability increase [3] -0.6% | viability [4] 90.3% | viability [5] 101% | inhibition [6] 1.05% | RAM network inhibition [7] 3.39%

CSc1nnc(NC(=O)C2CCCCC2)s1
inactive: growth inhibition [1] -7.81% | growth inhibition [2] -6.62% | viability increase [3] 0.06% | viability [4] 97% | viability [5] 99.3% | inhibition [6] -0.045% | RAM network inhibition [7] 0.63%

CCOC(=O)N1CCN(C(=O)c2ccc3c(c2)N(CC)CCS3)CC1
inactive: growth inhibition [1] -2.54% | growth inhibition [2] 2.25% | viability increase [3] -0.26% | viability [4] 101% | viability [5] 97% | inhibition [6] 1.89% | RAM network inhibition [7] -1.13%

Cc1ccc(NC(=O)C2C3C=CC4(CN(Cc5cccnc5)C(=O)C24)O3)cc1F (configuration not stated)
inactive: growth inhibition [1] -0.35% | growth inhibition [2] -0.595% | viability increase [3] -1.71% | viability [4] 96.7% | viability [5] 97.2% | inhibition [6] 0.345% | RAM network inhibition [7] 9.57%

CC(Oc1ccccc1F)C(=O)NCCN1CCCCC1 (configuration not stated)
inactive: growth inhibition [1] -9.04% | growth inhibition [2] -8.32% | viability increase [3] -0.4% | viability [4] 91.9% | viability [5] 93.6% | inhibition [6] 0.865% | RAM network inhibition [7] 3.01%

Cc1cc(=O)oc(C)c1C(=O)N1CCc2c([nH]c3ccccc23)C1C(C)C (configuration not stated)
inactive: growth inhibition [1] 3.99% | growth inhibition [2] 3.98% | viability increase [3] -5% | viability [4] 94.9% | viability [5] 89.4% | inhibition [6] 1.1% | RAM network inhibition [7] 4.47%

Cc1ccccc1C(=O)Nc1ccccc1
inactive: growth inhibition [1] -0.285% | growth inhibition [2] -2.05% | viability increase [3] -0.99% | viability [4] 96.1% | viability [5] 85.4% | inhibition [6] 0.28% | RAM network inhibition [7] 0.56%

O=C(Nc1ccc(Br)cc1)c1cnccn1
inactive: growth inhibition [1] -12.7% | growth inhibition [2] -21.8% | viability increase [3] -0.6% | viability [4] 98.1% | viability [5] 94.4% | inhibition [6] 1.59% | RAM network inhibition [7] 4.87%

CCCOc1ccc(C2c3c(oc4cc(C)c(C)cc4c3=O)C(=O)N2CCCN(C)C)cc1 (configuration not stated)
inactive: growth inhibition [1] -3.96% | growth inhibition [2] -1.01% | viability increase [3] 0.77% | viability [4] 104% | viability [5] 109% | inhibition [6] 0.185% | RAM network inhibition [7] -0.1%

CN(C)C(CNC(=O)c1cccs1)c1cccnc1 (configuration not stated)
inactive: growth inhibition [1] -14.2% | growth inhibition [2] -20.4% | viability increase [3] -0.5% | viability [4] 105% | viability [5] 97.4% | inhibition [6] 3.75% | RAM network inhibition [7] 0.26%

COc1ccccc1-c1cc(C(F)(F)F)nc(N2CCN(c3ccccc3)CC2)n1
inactive: growth inhibition [1] -2.88% | growth inhibition [2] -13.6% | viability increase [3] -1.89% | viability [4] 77.5% | viability [5] 78.8% | inhibition [6] 3.9% | RAM network inhibition [7] 4.72%

CC(=O)Nc1ccc(-n2c(C)c(C(C)=O)c(C(C)=O)c2C)cc1
inactive: growth inhibition [1] -2.51% | growth inhibition [2] -2.06% | viability increase [3] -2.3% | viability [4] 102% | viability [5] 101% | inhibition [6] 0.515% | RAM network inhibition [7] 4.97%

Cc1cccc(NC(=O)C2CCN(S(=O)(=O)c3cccc4cccnc34)CC2)n1
inactive: growth inhibition [1] -2.91% | growth inhibition [2] 4.94% | viability increase [3] -3.03% | viability [4] 87.2% | viability [5] 84.7% | inhibition [6] 1.35% | RAM network inhibition [7] 1.44%

CCOc1ccccc1C1C(C(N)=O)=C(C)Nc2nc(CCCO)nn21 (configuration not stated)
inactive: growth inhibition [1] -13.8% | growth inhibition [2] 2.83% | viability increase [3] -1.39% | viability [4] 100% | viability [5] 102% | inhibition [6] 2.46% | RAM network inhibition [7] -1.1%

COCCN(CCOC)Cc1c(O)ccc2c3c(c(=O)oc12)CCC3
inactive: growth inhibition [1] -1.66% | growth inhibition [2] 7.01% | viability increase [3] -1.42% | viability [4] 99.9% | viability [5] 102% | inhibition [6] -0.65% | RAM network inhibition [7] -0.97%

O=C(O)C1C2C=CC(C2)C1C(=O)NCCc1cccc(Cl)c1 (configuration not stated)
inactive: growth inhibition [1] -2.6% | growth inhibition [2] 3.11% | viability increase [3] -1.41% | viability [4] 104% | viability [5] 94.7% | inhibition [6] 0.045% | RAM network inhibition [7] 2.92%

Cc1nc(N2CCCCC2)c2sc(=S)n(C)c2n1
inactive: growth inhibition [1] -7.24% | growth inhibition [2] 7.63% | viability increase [3] 1.13% | viability [4] 82.2% | viability [5] 81.9% | inhibition [6] 0.955% | RAM network inhibition [7] 2.15%

Cc1ccc(-c2nc(CS(=O)CC(=O)NC3CCC(C)CC3)c(C)o2)cc1 (configuration not stated)
inactive: growth inhibition [1] 2.73% | growth inhibition [2] 11.8% | viability increase [3] 1.29% | viability [4] 84.8% | viability [5] 94.8% | inhibition [6] 0.76% | RAM network inhibition [7] 2.42%
